Source: PubChem BioAssay (several laboratories)
This is a sample that favours compounds with a hit; in the whole collection about 3% have one here.
PKD1 kinase inh: blocks activity of human protein kinase D1. AID 797. inhibition, % (no concentration beside the values). hit rate 0.056% among 200,000. PKD1 kinase fluorescence polarization assay; in the data active = inhibition above about 50%
KCC2 mod: KCC2 (human) Cl- transport modulation. Q9H2X9. KCC2 cells, thallium flux FluoZin-2 fluorescence. B-score of Tl+ flux slope (higher = more flux/activation; lower = inhibition) at 10 µM. hit rate 2.2% among 190,000. AID 1456;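 active = thallium flux slope and its plate-corrected score both differing from the plate sample mean at a set confidence after two filtering rounds, in either direction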;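 note: slope of fluorescence scaled to starting intensity during 10 to 20 s after thallium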
ROMK mod: human ROMK K+ channel modulation, primary screen; P48048; Tet-inducible ROMK, thallium flux fluorescence; actives lie on both sides; B-score at 10 µM; hit rate 2% among 130,000;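 active = signal ratio slope over the read window, or its plate-corrected B-score, at least 3 SD from the plate mean, either direction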;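 note: B-score of the F/F0 ratio slope over 7 to 12 s after thallium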
Rad51 HR inh: Rad51 (human) homologous recombination inhibition; Q06609; hRad51 DNA strand exchange, fluorescence dequenching; inhibition, % at 10 µM; hit rate 0.085% among 200,000; AID 1385;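 active = inhibition above 40% at the single screening dose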
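System: human Rad51 nucleoprotein filaments preassembled on unlabelled ssDNA. Reagent: labelled 47-mer dsDNA for strand exchange. Schedule: 30-min compound preincubation and 15-min exchange, both room temperature. Measured by: FRET fluorescence dequenching, excitation 485 nm, emission 520 nm. Read-out: Fluorescence-based percent inhibition, control- and blank-normalised. Benchmarks: plate controls and plate blanks.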
ROMK hit retest: retested hit modulating human ROMK potassium channel; hit rate 54% among 3,000; ROMK thallium flux, fluorescence ratio; active compounds read low; shares compounds with ROMK mod; normalized thallium flux (F/F0 slope) at 10 µM;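 active = Flux at 10 µM at least 3 SD below or above vehicle control mean in one or both replicates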
Each line names hits and unclear results; the compound was inactive in the other large screens (follow-up assays come after a bar, where shown).

Cn1c(O)c(/C=C/C=Nc2ccccc2)c(=O)n(C)c1=O	none (no result: ROMK mod) | ROMK hit retest 0.051
CC12CN3CCN(CC(C3)C1O)C2 (configuration not stated)	none (no result: ROMK mod) | ROMK hit retest inactive
Cc1ccc(-n2cc(CNC(C)Cc3cnccn3)c(-c3cccc(C)c3)n2)cc1 (configuration not stated)	ROMK mod -3.6 (no result: KCC2 mod) | ROMK hit retest 0.06
CCc1ccc(C2=NN(CCC(=O)N3CCC4(CC3)OCCO4)C(=O)CC2)cc1	none (no result: ROMK mod)
C=CCN1C(=O)/C(=C/c2cc(C)n(-c3cccnc3)c2C)C(=O)NC1=S	ROMK mod -2.9 | ROMK hit retest 0.067
C/C(=C\c1ccc(N(C)C)cc1)[N+](=O)[O-]	ROMK mod -3.7 (no result: Rad51 HR inh) | ROMK hit retest 0.051
CCOc1ccc(-n2c(O)c(N=Nc3ccc([N+](=O)[O-])cc3)c(=O)[nH]c2=O)cc1	none
COc1ccccc1CCNC1CCC(C(C)(C)C)CC1 (configuration not stated)	ROMK mod -5.8 | ROMK hit retest 0.059
CN(C)c1ccc(/C=C/[N+](=O)[O-])cc1	ROMK mod -4.1 | ROMK hit retest 0.037
Clc1ccc2c(c1)C(OC1CN3CCC1CC3)c1ccccc1CS2 (configuration not stated)	none (no result: ROMK mod)
O=P(Nc1cccnc1)(Oc1ccccc1Cl)Oc1ccccc1Cl	none
CCOC(=O)[C@]1(C#N)[C@@H]2C=CC(C(C)=O)=CN2[C@@H](C(N)=O)[C@@H]1c1ccsc1	ROMK mod -3.6 (no result: Rad51 HR inh) | ROMK hit retest 0.049
OC(c1cccc(Cl)c1)(c1cccc(Cl)c1)C1CN2CCC1CC2 (configuration not stated)	ROMK mod -4.5 | ROMK hit retest 0.052
O=c1[nH]c(=S)n(-c2ccc(Cl)cc2)c(O)c1/C=N/N1CCOCC1	none (no result: PKD1 kinase inh, ROMK mod)
C=CC(C)C(C(=O)c1ccccc1)N(C)C (configuration not stated)	none (no result: KCC2 mod)
COc1ccc(Cl)cc1C(=O)C1CCCN(Cc2cnc(C)s2)C1 (configuration not stated)	none
Nc1ccccc1-[n+]1c(-c2ccccc2)cc(-c2ccccc2)cc1-c1ccccc1	none (no result: PKD1 kinase inh, ROMK mod) | ROMK hit retest 0.062
COc1ccc(OCC(=O)N2CCN(Cc3nc4cc([N+](=O)[O-])ccc4n3C)CC2)cc1	none (no result: Rad51 HR inh)
Cn1c(O)c(C=Nc2ccccc2-c2ccccc2)c(=O)n(C)c1=O	none (no result: PKD1 kinase inh)
N#CC[N+]1(CCCNP2(=O)C=C(c3ccccc3)OC(c3ccccc3)=C2)CCOCC1	none
O=C(COc1ccc(Cl)cc1)N1CCN(Cc2ccc([N+](=O)[O-])cc2)CC1	ROMK mod -6.5 | ROMK hit retest 0.049
CC1CCN(C(=O)CCl)CC1	none (no result: Rad51 HR inh)
CN(C)c1ccc(C(=O)c2ccc(N(C)C)cc2)cc1	none
O=C1NC(=O)C(=Cc2coc3ccc(O)cc3c2=O)C(=O)N1	none (no result: PKD1 kinase inh, KCC2 mod, ROMK mod) | ROMK hit retest 0.043
CN1CCC(C)(O)C2CCCCC21 (configuration not stated)	ROMK mod -11 | ROMK hit retest inactive
CN(C)C(Cc1ccccc1)C(=O)c1ccccc1 (configuration not stated)	none (no result: ROMK mod) | ROMK hit retest inactive
O=C1NC(=O)C2(Cc3ccccc3N3CCCC32)C(=O)N1c1ccccc1 (configuration not stated)	none (no result: ROMK mod)
COc1ccc(-c2cc(-c3ccccc3)[n+](C)c(-c3ccccc3)c2)cc1	none
Cc1cc(C)n(CCOC(=O)C2C(C=C(Cl)Cl)C2(C)C)n1 (configuration not stated)	none
CN1c2ccc([N+](=O)[O-])cc2CC2(C(=O)NC(=O)N(c3ccc(Br)cc3)C2=O)C1c1ccccc1 (configuration not stated)	none (no result: ROMK mod) | ROMK hit retest inactive
